# NR2E3 ag-1 – agonists of human nuclear receptor NR2E3. GST-NR2E3/biotin-RetCOR TR-FRET, 1536-well. AID 2300. inhibition of corepressor binding, % at 4.78 µM. Q9Y5X4. 320,000 tested, 0.12% active;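 active = percent inhibition above the cutoff of mean plus 3 SD of all tested compounds, set per screening campaign, cut at about 20% in these data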;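 also: 0% = DMSO wells and 100% = biotin wells as full block of FRET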
#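 Assay system: NR2E3–RetCOR corepressor complex. Quantity: 1.35 nM GST-NR2E3. Buffer or medium: pH 7.5 Tris-based buffer. Reagent: biotinylated RetCOR corepressor at 7 nM final. Schedule: 5 h at 4 °C. Detection: TR-FRET, emission read at 617 and 671 nm. Replicates: one well per compound, singlicate testing.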
# NR1D1 modulator – modulators of human Rev-erb alpha DNA binding; AID 1259318; 370,000 tested, 0.79% active; activity, % at 10 µM; Rev-erbα–FITC-DNA binding, fluorescence polarization, 90 min;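 active = activity above about 14%, limit read from the data; passing the limit was not always enough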;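 also: 0% = DMSO wells with 35 nM protein and 100% = DMSO wells with 750 nM protein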
# Target sequence (P20393 whole entry, looked up): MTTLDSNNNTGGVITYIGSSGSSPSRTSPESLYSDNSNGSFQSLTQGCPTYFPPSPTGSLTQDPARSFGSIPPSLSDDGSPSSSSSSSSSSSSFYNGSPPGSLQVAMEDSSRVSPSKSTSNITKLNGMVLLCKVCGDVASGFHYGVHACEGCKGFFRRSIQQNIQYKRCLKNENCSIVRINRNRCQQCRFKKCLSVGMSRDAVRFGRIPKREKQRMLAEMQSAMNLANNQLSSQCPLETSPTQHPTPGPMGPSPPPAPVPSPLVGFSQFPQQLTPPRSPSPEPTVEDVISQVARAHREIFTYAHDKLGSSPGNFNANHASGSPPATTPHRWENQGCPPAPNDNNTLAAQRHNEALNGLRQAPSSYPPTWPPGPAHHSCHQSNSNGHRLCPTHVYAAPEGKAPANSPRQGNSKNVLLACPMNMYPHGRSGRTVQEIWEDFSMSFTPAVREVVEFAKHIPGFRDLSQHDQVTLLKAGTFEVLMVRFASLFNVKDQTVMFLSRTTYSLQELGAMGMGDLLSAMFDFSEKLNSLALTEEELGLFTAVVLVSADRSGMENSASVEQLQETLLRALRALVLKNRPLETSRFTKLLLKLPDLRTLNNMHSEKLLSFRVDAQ
# NR2E3 ag-2 – agonists of human NR2E3 nuclear receptor; AID 602229; inhibition of corepressor binding, % at 3.98 µM; CHO-S Gal4-NCOR/VP16-NR2E3 two-hybrid, luciferase; Q9Y5X4; 360,000 tested, 0.35% active;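 active = inhibition above the mean of all tested compounds plus 3 SD, cut at about 70% in these data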;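 also: 0% = DMSO with NR2E3 transfected cells and 100% = cells lacking NR2E3 construct; higher means lower luciferase signal from less NR2E3 corepressor binding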
# PG9 binder – PG9 antibody binding by small molecule | TR-FRET gp120-PG9 antibody binding | inhibition, % at 6.7 µM | 360,000 tested, 0.43% active | AID 624416; in the data active = inhibition above about 8.5%
# NR2E3 ag confirm – confirmation of human NR2E3 agonists; shares compounds with NR2E3 ag-2; AID 624378; 2,300 tested, 51% active; inhibition, % at 3.98 µM; CHO-S mammalian two-hybrid NR2E3-NCOR, luciferase luminescence;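 active = average inhibition above a cutoff equal to the mean inhibition of all tested compounds plus one SD, cut at about 70% in these data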;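 also: 0% = DMSO in NR2E3 cells and 100% = DMSO in cells lacking NR2E3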
# VP16 counter – GAL4-VP16 reporter inhibition in NR2E3 agonist counterscreen | AID 624379 | 2,300 tested, 29% active | shares compounds with NR2E3 ag-2 | inhibition, % at 3.98 µM | CHO-S GAL4-VP16 luciferase reporter, luminescence;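 active = mean inhibition above a cutoff equal to the average over all tested compounds plus one standard deviation, cut at about 70% in these data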;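 also: luciferase from a UAS reporter driven by GAL4-VP16 transactivation; 0% = DMSO with VP16-transfected cells and 100% = DMSO with cells lacking VP16; higher means less reporter light so more repression of VP16 activity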
# * hit, by the source's call; / = not tested or not shown. Hits are enriched below; roughly 1.5% of the tested compounds scored in any of these assays.
SMILES,NR2E3 ag-1,NR1D1 modulator,NR2E3 ag-2,PG9 binder,NR2E3 ag confirm,VP16 counter
CC1=C(C)/C(=N\OS(=O)(=O)c2ccc(C)cc2)C=CC1=O,-1,-2,71*,0,8,4
Oc1ccccc1C=Nn1c(-c2ccccc2F)n[nH]c1=S,/,1,/,/,/,/
Cc1coc2cc3oc(=O)c(CCC(=O)NC4CC4)c(C)c3cc12,0,-1,70*,0,85*,54
CC12CCC3c4ccc(O)cc4CCC3C1C[C@H](O)[C@@H]2O (stereo not given in full),/,-3,/,/,/,/
COCCn1c(C)cc(C2=NNC(=Nc3ccccc3F)SC2)c1C,0,0,88*,-1,57,40
COc1ccc(-c2nc(C#N)c(N3CCC(C(N)=O)CC3)o2)cc1,4,0,4,-3,/,/
CC/C=C(\C(=O)N[C@@H]1C(=O)N2C(C(=O)OCOC(=O)C(C)(C)C)=C(COC(N)=O)CS[C@H]12)c1csc(N)n1,/,-4,/,/,/,/
CC(C)(C)n1ncc2c(=O)n(CC(=O)N3CCCC3)cnc21,0,1,-5,0,/,/
O=C(NNC(=O)c1ccccc1F)c1cccc(S(=O)(=O)N2CCc3ccccc32)c1,/,11,81*,0,85*,72*
O=S(=O)(Nc1cccc(-c2cn3cccnc3n2)c1)c1ccc(-c2ccccc2)cc1,4,-2,58,2,56,60
Cc1ccc(S(=O)(=O)N2CCN(c3ncnc4sccc34)CC2)cc1C,/,-4,105*,0,91*,79*
CCOC(=O)N1CCN(C(=O)c2ccc3c(=O)n(Cc4ccc(Cl)cc4)c(=S)[nH]c3c2)CC1,-8,5,-24,1,/,/
Cc1cc(C(=O)COC(=O)c2ccccc2Br)c(C)n1CC1CCCO1 (stereo not given),-1,2,89*,0,81*,71*
ON=C1c2ccccc2-c2ccc(Br)cc21,/,5,-38,0,/,/
Nc1cc(S(=O)(=O)Nc2ccc(Cl)cc2)ccc1N1CCOCC1,-1,-2,55,3,85*,64
COc1ccc(CCn2c(C(C)C)nc3c(c(=O)c4ccccc4n3C)c2=O)cc1,6,/,10,/,/,/
Cc1ccc(C)c(N2CCN(C(=O)c3cc4c(C)nc5ccccc5c4o3)CC2)c1,-1,1,-42,-1,/,/
Oc1ccc2[nH]cc(CCc3ccccc3)c2c1-c1ccccc1,/,3,/,/,/,/
CC[C@@H]1/C(=C/c2ccccc2)N2C(=O)C[C@@H](c3ccccc3)N=C2N1Cc1ccc(OC)cc1OC,/,3,/,/,/,/
CC(C)(C)c1ccc(-c2n[nH]c(=S)n2C2CCCC2)cc1,-1,1,65,0,72*,61
Cc1nc2ncnn2c(N2CCN(c3cccc(C(F)(F)F)c3)CC2)c1C,-4,-1,71*,-3,72*,47
COc1ccccc1CNc1ncnc2sccc12,-2,1,100*,0,92*,76*
CC(=O)Nc1ccc(SCC(=O)c2cc(C)n(-c3ccccc3F)c2C)cc1,4,6,69,-2,59,18
CCC[C@H]1[C@@H](OC(=O)NCc2ccccc2Cl)CC[C@@]23CCCN2C(=O)CCC[C@@H]13,/,0,/,/,/,/
O=C(CCc1ccccc1)NC(=S)Nc1cccc(Br)c1,-2,-1,-13,0,/,/
SMILES,NR2E3 ag-1,NR1D1 modulator,NR2E3 ag-2,PG9 binder,NR2E3 ag confirm,VP16 counter
Cc1ccc(-n2c(SCC(=O)Nc3ccccc3-c3ccccc3)nnc2-c2ccccn2)cc1,/,8,/,/,/,/
CCCOc1ccc(C2C(C(=O)c3cc4ccccc4o3)=C(O)C(=O)N2c2cc(C)on2)cc1OC (stereo not given),17,-6,-24,8,/,/
CCN(Cc1ccccc1)C(=O)C1C2C=CC3(CN(Cc4ccccc4)C(=O)C13)O2 (stereo not given),/,-1,/,/,/,/
Cc1cc(Nc2ccccc2)nc(NCc2ccccc2)n1,1,2,88*,0,96*,81*
CCOC(=O)c1cnc(SCC(=O)Nc2ccc(NC(C)=O)c(OC)c2)nc1N,1,0,4,-2,/,/
Cc1ccc2c(c1)nnn2C1CCN(S(=O)(=O)c2ccc(C(=O)N3C(C)CCCC3C)cc2)CC1 (stereo not given),-1,-1,71*,-3,89*,71*
NC(=O)c1nnn(Cc2cc(Cl)c(C(=O)c3ccc(Cl)cc3)c(Cl)c2)c1N,/,3,91*,-2,96*,82*
COc1cc2c(cc1NC(=O)CCCN1C(=O)CCC1=O)oc1ccccc12,0,-6,-45,1,/,/
O=C(NNS(=O)(=O)c1ccc(F)cc1F)C1Cc2c(ccc3ccccc23)O1 (stereo not given),3,5,61,-3,85*,72*
CC(=O)Nc1ccc(C(CCCc2ccccc2)C2=CCCCC2)cc1 (stereo not given),/,0,/,/,/,/
CCn1c(-c2ccccc2)c[nH]c1=S,5,11,12,0,/,/
CC1=C(C(=O)NC2CCCc3c2cnn3-c2cccc(C)c2C)OCCO1 (stereo not given),1,3,80*,1,73*,67
Cc1ccc(-c2nn3c(C)nnc3s2)cc1NC(=O)c1ccc(-c2cccc(Cl)c2)o1,/,-8,5,-2,/,/
Cc1cc(-n2c(C)cc(C(=O)CSc3ncnc4ccccc34)c2C)no1,3,6,92*,0,97*,86*
CCc1c(C)nc(SC/C=C/c2ccccc2)[nH]c1=O,-1,/,83*,/,41,43
Oc1ccccc1C=NNC(=S)NC1CC2C=CC1C2 (stereo not given),/,3,57,-1,-90,-98
NCCCC[C@H](N)C(=O)O,/,-1,/,/,/,/
O=NN(CC(=O)NNc1ccccc1)CC(=O)NNc1ccccc1,/,2,73*,-1,74*,-2
CC(Cl)=CCn1c(NCCc2ccccc2)nc2c1c(=O)n(C)c(=O)n2C,/,-6,48,3,91*,71*
CCCCCCn1c(=O)c(-c2ccccc2)c(O)c2ccccc21,-1,-4,0,3,/,/
CC1Sc2ccc(S(=O)(=O)N3CCC(C(=O)Nc4ccc(Cl)cc4)CC3)cc2NC1=O (stereo not given),-2,7,103*,-1,94*,75*
Cc1cc2nc(-c3cccc(Cl)c3)c(Cc3ccccc3)n2c(C)c1Br,/,/,60,/,29,-15
COP(=O)(O)C(C)NC(=O)OCc1ccccc1 (stereo not given),/,8,/,/,/,/
O=C(NNc1ccccc1)C(=O)NNS(=O)(=O)c1ccc([N+](=O)[O-])cc1,-2,-5,58,-5,53,26
CSc1ccc(-c2nc(CSCC(=O)NCCCN3CCOCC3)c(C)o2)cc1,-1,4,46,1,/,/
COc1ccc(C(=O)c2sc(NC(C)C)nc2N)cc1OC,3,1,59,1,37,10

# Screens: PubChem, several laboratories
